WT yeast gro inh: growth inhibition of WT strain, primary screen, mitochondrial fusion inhibitor project, WT and mutant strains, chemical genetic; mitochondrial fusion phenotypic screen; inhibition, % at 10 µM; 2.1% of 190,000 active; in the data active = inhibition above about 58%; tested in S. cerevisiae
Lmaj promast: Leishmania major promastigote growth inhibition, primary screen | AID 1063, 2008 | Leishmania major promastigotes, resazurin fluorescence viability | inhibition, % at 10 µM | 9% of 200,000 active; in the data active = inhibition above about 50%;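 also: promastigotes grown with compound for 44 hours at 28 °C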
ABCB1 block: ABCB1 efflux pump inhibitors, primary screen, cell-based, multiplex, flow cytometry, ABCG2 counter-screen; ATP-dependent translocase ABCB1 (Homo sapiens), P08183; CCRF-Adr cells, JC-1 efflux; inhibition, % at 6.6 µM; 0.067% of 190,000 active; AID 1326, 2008; in the data active = inhibition above about 40%;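 also: higher value means more JC-1 retained so stronger ABCB1 efflux block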
RAM inhibit: inhibitors of the yeast RAM network, primary screen, dse1pr::URA3 reporter, 5-FOA selection. AID 868, 2007. inhibition, % at 50 µM. S. cerevisiae dse1pr::URA3 reporter, 5-FOA growth OD615, 2 d; analog-sensitive cbk1-as2 kinase mutant strain. 1.8% of 190,000 active;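 active = inhibition above a set limit, 3 SD over mean compound inhibition, cut at about 8.4% in these data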;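 also: inhibition rescues growth on 5-FOA so higher OD means more RAM inhibition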
ABCG2 block: ABCG2 efflux pump inhibitors, primary screen, multiplex with ABCB1, IgMXP3 cells, flow cytometry; Broad substrate specificity ATP-binding cassette transporter ABCG2 (Homo sapiens), Q9UNQ0; JC-1 efflux; inhibition, % at 6.6 µM; 0.1% of 190,000 active; AID 1325, 2008;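 active = inhibition above 80%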
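Test system: IgMXP3 cells (ABCG2) mixed with DDAO far-red-labelled CCRF-Adr cells (ABCB1). Reagent: JC-1 transporter substrate. Compound dosing: single test compound dose, 6.6 µM final. Times: 10 min compound exposure, 25 °C. Detection: flow cytometry of retained JC-1 fluorescence. Read-out basis: efflux inhibition in percent versus controls. Controls: nicardipine and DMSO wells.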
Of the large screens only hits and unclear results are named; the others gave an inactive call. Compounds with a hit are over-represented: about 12% of the library has one in this group of screens.

CCNC(=O)Nc1ccc(OC)cc1OC	none
COCCCNC(=O)/C=C1\Sc2ccccc2N(Cc2ccccc2F)C1=O	none
CCOc1ccccc1N1CCN(C2=C(NS(=O)(=O)c3cccs3)C(=O)c3ccccc3C2=O)CC1	Lmaj promast 99
Nc1cccc(-c2nc3ccccc3[nH]2)c1	none
COC(=O)c1ccc(CSc2nc3ccccc3c(=O)n2CC(C)C)o1	WT yeast gro inh 58.0, RAM inhibit 9.1
CN(C(=O)COC(=O)c1ccc2c(=O)n3c(nc2c1)CCC3)C1CCS(=O)(=O)C1 (stereo not drawn)	none
CCCCN(C)C1CCN(C(=S)Nc2cccc(SC)c2)CC1	Lmaj promast 90
COc1ccc2cc(CN(Cc3ccco3)C(c3nnnn3C3CCCCC3)C(C)C)c(=O)[nH]c2c1 (stereo not drawn)	Lmaj promast 98.5
C=C(C(=O)c1ccccc1)C(C)C(=C)C(=O)c1ccccc1	Lmaj promast 100.2
O=C(CN1C(=O)COc2ccccc21)NCCCN1CCN(Cc2ccccc2)CC1	none
CCCCCCCCCC[n+]1cccc(C(=O)N(CC)CC)c1	Lmaj promast 90
Cc1ccc(C(=O)NC(NCc2ccco2)C(Cl)(Cl)Cl)cc1 (stereo not drawn)	Lmaj promast 60
COc1ccc2ncc(OC(C)=O)cc2c1	none
CC(C)(C)NCc1ccc(OCc2cccs2)cc1	Lmaj promast 100
O=C(CCc1ccccc1)NC(=S)Nc1ccccc1Br	WT yeast gro inh 75.0
COC(=O)CNc1nc(Cl)nc(Nc2ccc(C)cc2)n1	none
BrC(=C\c1ccccc1)/C=N/N1CCN(Cc2ccccc2)CC1	Lmaj promast 53
N#C/C(=C\c1ccco1)c1nc2ccccc2s1	none
CC(C)C(=O)Nc1cccc(NC(=S)NC(=O)c2ccc([N+](=O)[O-])cc2)c1	none
O=C(CSc1cccc[n+]1[O-])N1CCCCCC1	none
O=S(=O)(Cc1ccccc1)N1CCc2ccccc21	Lmaj promast 100
S=C(NCc1ccccc1Cl)NC1CCCC1	none
COc1cc(NC(=O)c2cccc(Br)c2)nc(OC)n1	none
CNC(=S)N1N=C(c2ccc(C)cc2)CC1c1cc(OC)ccc1OC (stereo not drawn)	Lmaj promast 53.0
FC(F)(F)c1cccc(CNc2ncccc2-c2nc3cc(Cl)ccc3o2)c1	RAM inhibit 8.5
Cc1c(C(=O)NCCCN2CCOCC2)sc2nc(-c3ccc(F)cc3)cn12	Lmaj promast 79.0
COc1ccccc1NC(=S)N1CCN(C(=O)C2CCCO2)CC1 (stereo not drawn)	none
N#C/C(=C\c1ccc(OC(=O)c2cccs2)cc1)c1nc2ccccc2[nH]1	none
CCOC(=O)C1=NNC2(c3ccccc3)C(=O)N(c3cccc(Br)c3)C(=O)C12 (stereo not drawn)	none
CCOc1cc2c(cc1/C=C1/NC(=O)N(CC(=O)OC)C1=O)OCO2	none
COc1cnc(-c2ccccn2)nc1Sc1cccc(Cl)c1	Lmaj promast 100
CCOc1ccc(S(=O)(=O)NCC2CCCO2)c2cccnc12 (stereo not drawn)	none
COc1ccc(O)c(/C=N/n2c(-c3ccco3)csc2=Nc2cccnc2)c1	Lmaj promast 91.2
O=[N+]([O-])c1cc(C(F)(F)F)ccc1N1CCN(CCO)CC1	none
CC(C)(C)C1CCC(OCC(O)CN2CCN(c3ccccn3)CC2)CC1 (stereo not drawn)	Lmaj promast 94
FC(F)(F)c1cccc(N2CCN(CC3CC4C=CC3C4)CC2)c1 (stereo not drawn)	Lmaj promast 82.0
CCN(CC)S(=O)(=O)c1cccc(NC(=O)c2ccc(Sc3nncn3C)c([N+](=O)[O-])c2)c1	none
CNC(=O)N(O)C1N(c2ccccc2)C(=S)SC1(C)C (stereo not drawn)	none
O=C(NCCc1ccccc1)C1CCCN1S(=O)(=O)c1ccccc1 (stereo not drawn)	none
CCC(=O)NC(c1ccccc1Cl)c1c(O)ccc2ccccc12 (stereo not drawn)	none
CCOC(=O)c1sc(NC(=O)CSc2nccc(C)n2)nc1C	RAM inhibit 8.5
COc1ccc(C2CCCN2C(=O)Nc2ccccc2)cc1OC (stereo not drawn)	none
Nc1nc(-c2ccccc2)c(N=Nc2ccccc2Cl)s1	RAM inhibit 9.2
Cc1cccc(N2CCC(N3CCN(C4CCCCC4)C(CCO)C3)CC2)c1C (stereo not drawn)	Lmaj promast 88.3
N#C/C(=N\Nc1ccccc1F)c1nc(-c2ccccc2)cs1	RAM inhibit 9.8
CCCn1c(C(=O)OC)cc2c1ccn2-c1ccc(F)cc1	Lmaj promast 99.2
Cc1nc2ccccn2c1C(=O)N=Nc1c(O)n(CCC(C)C)c2ccccc12	Lmaj promast 66.9
CCN1CCN(c2nc(N)c([N+](=O)[O-])c(Nc3ccc(C)c(C)c3)n2)CC1	Lmaj promast 60
COc1ccc(C2(O)CCN(CC(=O)Nc3nc(-c4ccccc4)cs3)CC2)cc1	none
N#C/C(=C\c1cccc([N+](=O)[O-])c1)C(=O)NCc1ccc(Cl)cc1	Lmaj promast 51
O=C(O)CCc1nn2c3ccccc3n(CC(=O)c3cccs3)c2nc1=O	none
COc1cc(C(=O)O)cc(NC(=O)c2cccs2)c1OC	none
O=C(NNC(=O)c1ccc(NC(=O)c2ccccc2)cc1)c1ccccc1	none
CC(C)(C)[C@@H]1C=C(C(=O)NC2CC2)O[C@H](OCc2ccc(CO)cc2)C1	Lmaj promast 99
O=C(CN1C(=O)CCC1=O)NNc1ccc2ccccc2c1	WT yeast gro inh 70.6, Lmaj promast 95.6
CC(C)CNC(=O)c1cccc(NC(=O)CSc2ccc(Cl)cc2)c1	RAM inhibit 9.8
CC(C)c1ccc(N(CC(=O)NCC2CCCO2)C(=O)Cn2nnc(-c3cccs3)n2)cc1 (stereo not drawn)	none
CC(C)(C)[C@@H]1C=C(C(=O)N2CCN(Cc3ccccc3)CC2)O[C@H](OCc2ccc(CO)cc2)C1	WT yeast gro inh 70
COc1ccc(CCn2nnnc2C(C(C)C)N2CCN(c3ncccn3)CC2)cc1OC (stereo not drawn)	WT yeast gro inh 61.8
Cc1ccccc1OCc1nnc(SCc2cc(=O)[nH]c3ccccc23)o1	none
CCCCc1ccc(-n2c(Cc3cccs3)n[nH]c2=S)cc1	WT yeast gro inh 74
COc1ccccc1C(=O)NC1CCN(C(=S)NCCc2ccccc2)CC1	none
CCOC(=O)N1CCC(n2c(SCC(=O)NCc3ccccc3)nc3ccccc3c2=O)CC1	Lmaj promast 81
CC(C)(C)c1cc(C(=O)N/N=C/c2ccccc2O)n(-c2ccccc2)n1	Lmaj promast 99
CC(C)Oc1cccc(C(=O)C2CCCN(Cc3cnc(N4CCCC4)s3)C2)c1 (stereo not drawn)	none
CCCCNC(=O)C1CCN(Cc2ccc(OCc3ccccc3)cc2)CC1	Lmaj promast 82
Cc1ccc(S(=O)(=O)/C(C#N)=C/c2c(N3CCN(C)CC3)nc3c(C)cccn3c2=O)cc1	none
CN(C)Cc1c(O)ccc2oc(Cc3ccccc3)cc12	Lmaj promast 77
CCn1c(CNC(=O)COc2ccc(C(C)C)cc2)nnc1SCC(=O)Nc1cc(F)ccc1C	none
CN1CCN(CCCNC(=O)c2ccc(/C=C3/Sc4ccccc4N(Cc4cccc(Cl)c4)C3=O)cc2)CC1	WT yeast gro inh 97.1, Lmaj promast 99.9
O=C(CCN1CCCCC1)c1ccc2c(c1)OCCO2	none
COCCn1nnnc1C(c1cc2cc(OC)ccc2[nH]c1=O)N1CCC(Cc2ccccc2)CC1 (stereo not drawn)	Lmaj promast 50.3
